SMILES strings stand for the structures. pEC50, pIC50: −log10 of the molar value. Calls of active or inactive are those of the source. The rule behind the calls is not given here. Bounds are passed on as bounds.

This is an account of results in ChEMBL document CHEMBL4402562, “Discovery of Novel Peptidomimetic Boronate ClpP Inhibitors with Noncanonical Enzyme Mechanism as Potent Virulence Blockers in Vitro and in Vivo” (J Med Chem, 2020).

In data set [1] the target is T1, ATP-dependent Clp protease proteolytic subunit (Staphylococcus aureus (strain NCTC 8325)) (UniProt Q2G036).
T1 sequence (whole entry): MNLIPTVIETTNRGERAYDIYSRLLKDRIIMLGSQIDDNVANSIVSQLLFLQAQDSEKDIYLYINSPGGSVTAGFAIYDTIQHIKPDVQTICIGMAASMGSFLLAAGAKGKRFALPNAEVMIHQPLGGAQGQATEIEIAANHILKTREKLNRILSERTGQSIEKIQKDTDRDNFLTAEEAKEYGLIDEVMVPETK
Briefly: Inhibition of N-terminal His6-sumo-tagged full length Staphylococcus aureus ClpP expressed in Escherichia coli […] pre-incubated for 10 mins before Suc-LY-AMC addition and measured after 1 hr by fluorescence based assay. Put shortly:
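SaClpP (1 μM monomer) in 100 mM Hepes pH 7.0, 100 mM NaCl. Preincubated 10 min at RT with inhibitor, two-fold dilutions over 8 steps from 100 μM. Suc-LY-AMC at 200 μM, 380/440 nm recorded for 1 h at 37 °C, slopes normalized to DMSO. For kinact/Ki, inhibitor premixed with substrate and reaction started by enzyme, fitted by least squares. Thrice, triplicate wells.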

The target in data set [2] is T2, ATP-dependent Clp protease proteolytic subunit (Staphylococcus aureus (strain NCTC 8325), UniProt Q2G036).
T2 sequence (Q2G036 whole entry): T1 sequence (whole entry)
Briefly: Inhibition of ClpP in methicillin-resistant Staphylococcus aureus ATCC 33591 assessed as reduction in bacteria-induced hemolysis of sheep erythrocytes by measuring hemoglobin release incubated for 15 mins.

Data set [3] is described as follows: Induction of hemolysis in sheep erythrocytes by measuring hemoglobin release incubated for 15 mins. In kind it is cell-based, Ovis aries, Erythrocyte. In a few lines:
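Serially diluted compound mixed directly with 2% sheep erythrocytes in 10 mM Tris pH 7.4, 0.9% NaCl. Buffer served as negative and water as positive control. After 1,500 rpm, 15 min spin, released hemoglobin read at 545 nm. Three experiments, triplicate tubes.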

Data set [4] is described as follows: Cytotoxicity in human HeLa cells assessed as reduction in cell viability incubated for 24 hrs by MTT assay. The data set is classed as cell-based. In a few lines: (§1)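 MTT assay. HeLa (3×10^3 cells) or HepG2 (4×10^3 cells) seeded in DMEM and grown 24 h, then given compound for a further 24 h. Absorbance read at 570 nm against DMSO wells. GI50 from dose-response fit; three experiments, triplicate wells.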

Data set [5] can be described thus: Cytotoxicity in human HepG2 cells assessed as reduction in cell viability incubated for 24 hrs by MTT assay. In kind it is cell-based. In a few lines:
as §1
(Tetrazolium assays rely on reduction of a dye to a coloured formazan, in cell work by metabolically active cells.)

Data set [6] is described as follows: Inhibition of Staphylococcus aureus ClpXP expressed in Escherichia coli […] using FITC-casein substrate in presence of ATP-regenerating system incubated for 50 mins by fluorescence based assay. In a few lines: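 3.6 μM SaClpP with 3 μM SaClpX in 25 mM Hepes pH 7.5, 20 mM MgCl2, 30 mM KCl, 0.03% Tween 20, 10% glycerol, 2 mM DTT. ATP regeneration: 4 mM ATP, 20 U/mL creatine kinase, 16 mM creatine phosphate. FITC-casein 0.048 mg/mL, 494/521 nm for 50 min; slope 300–1200 s vs DMSO. Thrice, triplicate wells.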

Data set [7] can be described thus: Inhibition of human ClpP (57 to 277 residues) expressed in Escherichia coli […] pre-incubated for 10 mins before Ac-WLA-AMC addition and measured after 1 hr by fluorescence based assay relative to control. In a few lines: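 hClpP (3.5 μM monomer) in 25 mM Tris-HCl pH 8.0, 100 mM KCl. Preincubated 10 min at RT with inhibitor, two-fold dilutions over 8 steps from 100 μM. Then 100 μM Ac-WLA-AMC, 380/440 nm for 1 h at 37 °C, slopes normalized to DMSO. Thrice, triplicate wells.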

For data set [8], the target named is 20S proteasome (Homo sapiens) (UniProt P49721+P20618+P28074+P28062+P28065+P28072+P25786+P25787+P25788+P25789+P28066+P60900+O14818+Q8TAA3+P40306+A5LHX3+P49720+P28070+Q99436). Briefly: Inhibition of 20S proteasome (unknown origin) pre-incubated before Suc-LLVY-AM addition and measured after 1 hr by fluorescence based assay. The data set is classed as protein-complex assay.

Data set [9] is described as follows: Inhibition of AlgW (unknown origin) up to 100 uM pre-incubated for 10 mins before Abz-T-V-A-W-pNA addition and measured after 1 hr by fluorescence based assay.
The target of data set [10] is T1, ATP-dependent Clp protease proteolytic subunit (Staphylococcus aureus (strain NCTC 8325)). Briefly: Inhibition of ClpP in Staphylococcus aureus NCTC8325 with complemented deltaclpP/pYJ335::clpP (deltaclpP+) assessed as reduction in bacteria-induced hemolysis of sheep erythrocytes by measuring hemoglobin release incubated for 15 mins. Put shortly:
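S. aureus strains grown overnight in MHB, diluted to OD600 0.05, then grown at 37 °C to OD600 ~0.6. Serially diluted inhibitor or DMSO added for 8 h more growth. Supernatant mixed 1:1 with 5% sheep erythrocytes, spun 1,500 rpm for 15 min, hemoglobin read at 545 nm. EC50 by nonlinear fit; thrice, triplicate tubes.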

Data set [11] deals with Staphylococcus aureus. Briefly: Inhibition of virulence-related genes expression in methicillin-resistant Staphylococcus aureus ATCC 33591 assessed as reduction in psm expression at 4 to 16 uM by qPCR analysis relative to control. In kind it is functional, organism-based. In a few lines: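 Total RNA from 2×10⁸ CFU treated MRSA by liquid-nitrogen freeze-thaw and TRIzol; qPCR relative to gyrB endogenous control; three experiments, triplicate wells.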
(In general: Real-time PCR tracks product formation cycle by cycle.)

The test system of data set [12] is Staphylococcus aureus. Briefly: Antivirulence activity against methicillin-resistant Staphylococcus aureus ATCC 33591 infected in BALB/c mouse model of skin abscess assessed as effect on bacterial recovery levels at 1.5 to 3 mg/kg injected into shaved area of skin once daily for 4 days measured after 12 hrs post last dose. The data set is classed as functional, organism-based. Put shortly:
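Female BALB/c mice, 6-8 weeks, n=5 per group, backs shaved and depilated 1 day before; 50 µL subcutaneous 1.7 × 10⁹ CFU/mL MRSA ATCC 33591. From 6 h post-infection, 40 µL vehicle, vancomycin 3 mg/kg, or compound 1.5 or 3 mg/kg injected at infection site once daily for 4 days; weight recorded daily. Skin homogenised in saline 12 h after last dose, plated on LB agar 37 °C ≥16 h; log10 CFU/abscess; t-test.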

Data set [13] is described as follows: Toxicity in BALB/c mouse model of skin abscess infected with methicillin-resistant Staphylococcus aureus ATCC 33591 assessed as effect on total protein levels at 1.5 to 3 mg/kg injected into shaved area of skin once daily for 4 days. The conditions noted are these: in vivo, other, 96 h. The data set is classed as organism-based. In a few lines: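 Infected BALB/c mice (n=5/group) dosed 1.5 or 3 mg/kg into the infected skin once daily for 4 days; blood collected on day 4 and day 14, centrifuged 3,500 rpm 15 min, serum biochemistry analysed.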

Data set [14] has as its system Staphylococcus aureus. Briefly: Antivirulence activity against methicillin-resistant Staphylococcus aureus ATCC 33591 infected in BALB/c mouse model of skin abscess assessed as preservation of skin integrity at 1.5 to 3 mg/kg injected into shaved area of skin once daily for 4 days measured after 12 hrs post last dose by hematoxylin and eosin staining based optical microscopy. In kind it is functional, organism-based. In a few lines:
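Same MRSA ATCC 33591 skin-abscess model in female BALB/c mice (n=5/group), 40 µL compound at 1.5 or 3 mg/kg injected into the infected shaved skin once daily for 4 days. On day 4 infected skin and heart, liver, spleen, lung, kidney fixed in 4% paraformaldehyde, embedded, sectioned, H&E stained and examined by microscopy; PBS-treated uninfected and vehicle controls.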

`CC(C)C[C@H](NC(=O)[C@H](Cc1c[nH]c2ccccc12)NC(=O)c1cc(Cl)ccc1Cl)B(O)O`: the inhibition entry in [1] and in data set [10] was “Dose-dependent effect” in each case. Further, the pEC50 in data set [2] is 5.85. The compound also yielded an HC50 at 0.25 h in [3] greater than 500 µM. The values for the GI50 at 24 h in [4] and in data set [5] were 108 µM and 83.4 µM, respectively. Besides, the pIC50 in [6] was 4.16; in data set [7], 4.60 to 5.52. Also, the inhibition result (in data set [8]; in the data set on Staphylococcus aureus [11]) was “Active” throughout. Further, in data set [9], the inhibition result is “inactive”. The outcome in the data set on Staphylococcus aureus [12] and in the data set with Staphylococcus aureus [14] was Active. In addition, the Activity entry in [13] was “Non-Toxic”.

Usually pEC50 stands for the EC50 on a negative log10 scale, so that one unit is a factor of ten. As usually defined, the HC50 is the concentration that lyses half of the red blood cells. Broadly, the GI50 is the concentration at which growth is held to half of that of the control. By pIC50 is commonly meant the IC50 on a negative log10 scale, so that one unit is a factor of ten.
